# Measurements: paper PMC12103582 (Nature Communications, 2025)
# What was measured:
# [1] = tested on: patients who underwent elective abdominal surgery; assay: HSK21542-303: safety; format: in vivo, human
# In short: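 First dose given by i.v. pump within 10 min of randomization and a resting NRS ≥4 (within 4 h postsurgery); three doses 8 h ±15 min apart. Rescue flurbiprofen axetil 50 mg i.v. Antiemetic on demand only, tropisetron 2.5 mg preferred. TEAEs graded by CTCAE v5.0, with labs, ECG and vital signs over an 8-day follow-up.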
# [2] = tested on: postoperative pain in patients who underwent elective abdominal surgery; assay: HSK21542-303 phase 3 trial: efficacy; format: in vivo, human; conditions: for SPID0–12h, LS mean (SE): 1.0 μg/kg (tramadol 50 mg/dose) i.v. at 0, 8, 16 h; for Time to rescue analgesic initiation, P25 (95% CI): 25th percentile; for Cumulative rescue analgesic dose 0–12h / Cumulative rescue analgesic dose 0–24 h: flurbiprofen axetil i.v.; for Cumulative rescue analgesic dose 0–12h / Cumulative rescue analgesic dose 0–24 h / Duration of analgesic effect / Patient satisfaction score / Physician satisfaction score: mean (SD); for Rescue analgesic received 0–12h, n (%) / Rescue analgesic received 0–24 h, n (%): rescue flurbiprofen axetil 50 mg i.v.; for NRS ≤3 12 h, n (%) / NRS ≤3 24 h, n (%): resting pain; for Patient satisfaction score / Physician satisfaction score: scale 0–10 at 24 h
# [3] = cited from earlier work
# [4] = HSK21542-303, follow-up period, arms taken as HSK21542 vs tramadol vs placebo
# [5] = HSK21542-303, FAS, flurbiprofen axetil 50 mg i.v.
smiles,measurement,setting,value
"COc1cccc(C2(O)CCCCC2CN(C)C)c1 (stereo not drawn) [Tramadol, tramadol]",incidence of nausea,[1]; HSK21542-303,41.9%
same,incidence of vomiting,[1]; HSK21542-303,38.0%
same,patients administered antiemetics within 24 h post first dose,[1]; HSK21542-303,54 (41.9%) n (%)
same,patients with TEAEs that led to study withdrawal,[1]; HSK21542-303,two
same,Anemia,"[1]; HSK21542-303, safety set",16 (12.4) n (%)
same,Decreased lymphocyte count,"[1]; HSK21542-303, safety set",0 n (%)
same,Decreased serum potassium,"[1]; HSK21542-303, safety set",3 (2.3) n (%)
same,Decreased thyroid-stimulating hormone,"[1]; HSK21542-303, safety set",0 n (%)
same,Drug-related TEAE,"[1]; HSK21542-303, safety set",74 (57.4) n (%)
same,Fever,"[1]; HSK21542-303, safety set",10 (7.8) n (%)
same,Hematuria,"[1]; HSK21542-303, safety set",2 (1.6) n (%)
same,Hypokalemia,"[1]; HSK21542-303, safety set",10 (7.8) n (%)
same,Inflammation,"[1]; HSK21542-303, safety set",1 (0.8) n (%)
same,Nausea,"[1]; HSK21542-303, safety set",54 (41.9) n (%)
same,SAE,"[1]; HSK21542-303, safety set",1 (0.8) n (%)
same,Vomiting,"[1]; HSK21542-303, safety set",49 (38.0) n (%)
same,Any AE,"[1]; HSK21542-303, safety set, 1.0 μg/kg (tramadol 50 mg/dose) i.v. at 0, 8, 16 h",108 (83.7) n (%)
same,SAE,"[1]; HSK21542-303, safety set, listed as tramadol",One
same,abnormal diastolic blood pressure,[1]; [4],0 cases
same,abnormal heart rate,[1]; [4],1 case
same,abnormal systolic blood pressure,[1]; [4],0 case
same,patients with NRS ≤3 within 12 h,"[2]; HSK21542-303, FAS",51.2%
same,patients with NRS ≤3 within 24 h,"[2]; HSK21542-303, FAS",48.1%
same,"SPID0–12h, LS mean (SE)","[2]; HSK21542-303, FAS",−28.7 (1.11)
same,"Time to rescue analgesic initiation, P25 (95% CI)","[2]; HSK21542-303, FAS","1.17 (0.53, 4.57) h"
same,patients who received rescue analgesics within 0–12 h after first dose,[2]; [5],34.1%
same,patients who received rescue analgesics within 0–24 h after first dose,[2]; [5],35.7%
same,Cumulative rescue analgesic dose 0–12h,"[2]; HSK21542-303, FAS",26.7 (44.21) mg
same,Cumulative rescue analgesic dose 0–24 h,"[2]; HSK21542-303, FAS",29.3 (46.78) mg
same,Duration of analgesic effect,"[2]; HSK21542-303, FAS",21.3 (5.46) h
same,"Rescue analgesic received 0–12h, n (%)","[2]; HSK21542-303, FAS",44 (34.1) n (%)
same,"Rescue analgesic received 0–24 h, n (%)","[2]; HSK21542-303, FAS",46 (35.7) n (%)
same,"NRS ≤3 12 h, n (%)","[2]; HSK21542-303, FAS",66 (51.2) n (%)
same,"NRS ≤3 24 h, n (%)","[2]; HSK21542-303, FAS",62 (48.1) n (%)
same,Patient satisfaction score,"[2]; HSK21542-303, FAS",8.5 (1.58)
same,Physician satisfaction score,"[2]; HSK21542-303, FAS",8.4 (1.42)
same,"SPID0–12h, LS mean (SE)","[2]; HSK21542-303, PPS",−29.8 (0.99)
same,"Time to rescue analgesic initiation, P25 (95% CI)","[2]; HSK21542-303, PPS","1.89 (0.60, 12.73) h"
same,Cumulative rescue analgesic dose 0–12h,"[2]; HSK21542-303, PPS",23.3 (39.39) mg
same,Cumulative rescue analgesic dose 0–24 h,"[2]; HSK21542-303, PPS",26.0 (42.68) mg
same,Duration of analgesic effect,"[2]; HSK21542-303, PPS",22.4 (3.09) h
same,"Rescue analgesic received 0–12h, n (%)","[2]; HSK21542-303, PPS",39 (32.5) n (%)
same,"Rescue analgesic received 0–24 h, n (%)","[2]; HSK21542-303, PPS",41 (34.2) n (%)
same,"NRS ≤3 12 h, n (%)","[2]; HSK21542-303, PPS",63 (52.5) n (%)
same,"NRS ≤3 24 h, n (%)","[2]; HSK21542-303, PPS",59 (49.2) n (%)
same,Patient satisfaction score,"[2]; HSK21542-303, PPS",8.5 (1.59)
same,Physician satisfaction score,"[2]; HSK21542-303, PPS",8.4 (1.43)
same,excretion,[3],mainly excreted via the kidneys
